18 compounds from ChEMBL document CHEMBL1806448, “Optimization of a pyrazole hit from FBDD into a novel series of indazoles as ketohexokinase inhibitors” (Bioorg Med Chem Lett, 2011) can be followed below.

One data set addresses T1, Ketohexokinase (Homo sapiens, UniProt P50053).
T1 sequence (P50053 whole entry): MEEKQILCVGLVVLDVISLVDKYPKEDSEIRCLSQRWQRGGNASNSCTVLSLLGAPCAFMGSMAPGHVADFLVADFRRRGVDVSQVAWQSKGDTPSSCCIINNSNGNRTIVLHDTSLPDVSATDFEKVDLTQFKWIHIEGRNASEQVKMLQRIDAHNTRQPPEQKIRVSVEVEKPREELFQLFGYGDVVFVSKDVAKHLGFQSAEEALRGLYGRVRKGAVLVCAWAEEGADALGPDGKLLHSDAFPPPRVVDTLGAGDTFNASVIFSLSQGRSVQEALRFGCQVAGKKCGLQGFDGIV
Kind of data set: Inhibition of KHK-mediated conversion of D-fructose to fructose-1-phosphate after 60 mins by high throughput mass spectrometry analysis. An outline of the steps:
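KHK enzyme assay at 25 °C with 200 µM fructose, 100 µM ATP and 2 nM KHK under steady-state conditions for 60 min. Fructose-1-P product read out by high-throughput mass spectrometry (RapidFire). 12-point dose–response curve used to derive IC50. 384-well format.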

The nature of data set [1]: Metabolic stability in rat liver microsomes assessed as compound remaining after 10 mins. The format is ADME, Microsome. The conditions noted are these: read-out: Stability.
A short description of data set [2]: Inhibition of sodium channel at 10 uM.
A short description of data set [3]: Half life in rat at 10 mg/kg, po after 24 hrs. On the set-up: dose 10 mg/kg, route oral. The format is ADME, organism-based. The conditions noted are these: in vivo. The essentials: (§1)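 Rat pharmacokinetics over 24 h. Oral dose 10 mg/kg and iv dose 2 mg/kg.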
A short description of data set [4]: Cmax in rat at 10 mg/kg, po after 24 hrs. The format is ADME, organism-based. On the set-up: dose 10 mg/kg, route oral. The conditions noted are these: in vivo. An outline of the steps: as §1
The subject of a further data set is Rattus norvegicus. Nature of the data set: AUClast in rat at 10 mg/kg, po after 24 hrs. The class given is ADME, organism-based, Plasma. Set-up: time < 24 hr, dose 10 mg/kg, route oral. The conditions noted are these: in vivo. The essentials: as §1
A short description of data set [5]: Volume of distribution at steady state in rat at 2 mg/kg, iv after 24 hrs. Set-up: dose 2 mg/kg, route intravenous. The settings on record: in vivo, read-out: Vdss. The class given is ADME, organism-based. The essentials:
as §1

Data set [6] is described as follows: Bioavailability in rat at 10 mg/kg, po after 24 hrs. The conditions noted are these: in vivo.
The nature of data set [7]: Clearance in rat at 2 mg/kg, iv after 24 hrs. The format is ADME, organism-based. On the set-up: dose 2 mg/kg, route intravenous. The settings on record: in vivo. The essentials:
as §1

In general, IC50 refers to the concentration that gives 50% inhibition. Low values mean greater potency, high ones weaker potency. For orientation: inhibition means the drop in the measured response relative to a control, in per cent. Low readings indicate a weak effect, high ones a strong effect. The term half-life denotes the time in which the quantity being followed falls by half. As usually defined, the Cmax is the highest concentration seen after dosing. As a reminder, the bioavailability is dose-corrected exposure relative to a reference, in per cent. Lower therefore signals little systemic uptake. The term clearance denotes a measure of how efficiently the substance is removed, as volume per time. Lower therefore signals a low capacity for elimination.

With `CCc1nc(-c2ccccc2)n2cc(N3CCNCC3)ccc12`, the IC50 on Ketohexokinase is > 20000 nM.

In turn, `CSc1nn(-c2ccc(F)cc2)c2cc(C3=CCNCC3)ccc12` returned an IC50 against Ketohexokinase of 23 nM. The remaining at 10 min in data set [1] was determined as 105%.

As for `CSc1nn(-c2ccccc2)c2c(OC3CCNCC3)cccc12`, the midpoint of inhibition against Ketohexokinase, the IC50, lay at 1680 nM.

The compound `CSc1nn(-c2ccccc2)c2cc(C3CCNCC3)ccc12` had an IC50 against Ketohexokinase of 330 nM.

Turning to `CSc1nn(-c2ccccc2)c2c(OCC3CCNCC3)cccc12`, the half-inhibitory concentration (IC50) on Ketohexokinase is 240 nM.

On to `CCc1nn(-c2ccccc2)c2cc(N3CCN(C4CCNCC4)CC3)ccc12`, for which, in [2], the inhibition came out at 61%.

At Ketohexokinase, `CSc1nn(-c2cccc(C)c2)c2cc(C3=CCNCC3)ccc12` came in with a half-maximal inhibitory concentration (IC50) of 34 nM.

As to `CCc1nn(-c2ccccc2)c2cc(N3CC4CNCC4C3)ccc12` (configuration not stated), the half-life in data set [3] is 3.41 h. Besides, in data set [4], the Cmax is 619 ng/mL. In the data set with Rattus norvegicus, this compound gave an AUClast of 5680 ng·h/mL. Also, in data set [5], the Vd is 7.81 L/kg. For the same compound, in [6], the bioavailability turned out to be 98.8%. Further, in [7], the clearance was 28.9 mL/min/kg.

On to `CSc1nn(-c2ccccc2)c2cc(-c3ccncc3)ccc12`, for which the IC50 against Ketohexokinase was > 10000 nM.

`COc1ccc(-n2nc(SC)c3ccc(C4=CCNCC4)cc32)cc1` had an IC50 at Ketohexokinase of 87 nM.

The compound `CSc1nn(-c2ccccc2)c2cc(C3=CCNCC3)ccc12` showed an IC50 on Ketohexokinase of 80 nM. For the same compound, in data set [1], the remaining at 10 min came to 72%.

Turning to `CSc1nn(-c2ccccc2)c2c(C3=CCNCC3)cccc12`, the IC50 on Ketohexokinase amounted to 11500 nM.

In turn, `CSc1nn(-c2ccc([N+](=O)[O-])cc2)c2cc(C3=CCNCC3)ccc12` came in with an IC50 on Ketohexokinase of 480 nM.

On to `CSc1nn(-c2ccccc2)c2cc(N3CCN(C4CCNCC4)CC3)ccc12`, for which half-maximal inhibition on Ketohexokinase (IC50) was put at 670 nM.

Consider `CCc1nn(-c2ccccc2)c2cc(N3CCN(C4CCNC4)CC3)ccc12` (configuration not stated), for which the half-life in data set [3] was 19.6 h. Moreover, the Cmax in [4] amounted to 399 ng/mL. For the same compound, half-maximal inhibition on Ketohexokinase (IC50) was put at 920 nM. Moreover, the AUClast in the data set on Rattus norvegicus is 4890 ng·h/mL. In data set [5], the Vd is 13.9 L/kg. The same compound registered a bioavailability in data set [6] of 72.4%. Further, the clearance in data set [7] worked out at 21.2 mL/min/kg.

Consider `CSc1nn(-c2ccccc2)c2cc(NC(=O)CC3CCNCC3)ccc12`, for which inhibition at Ketohexokinase was half-maximal at 680 nM (IC50).

For `Cn1nc(-c2ccccc2)c2cc(N3CCNCC3)ccc21`, at Ketohexokinase, the half-inhibitory concentration (IC50) is 1280 nM.

On Ketohexokinase, `CSc1nn(-c2cccc(F)c2)c2cc(C3=CCNCC3)ccc12` returned a half-inhibitory concentration (IC50) of 42 nM. The remaining at 10 min in data set [1] is 96%.
